Experimental data: ChEMBL document CHEMBL4257595, “Improving the Selectivity of PACE4 Inhibitors through Modifications of the P1 Residue” (J Med Chem, 2018)
pIC50, pKi: −log10 of the molar value. Calls of active or inactive are those of the source. No cut-off for these calls is given here. Square brackets hold non-standard residues; d marks the D form. Peptide text beside a SMILES is read from it. * marks the point of attachment. NH(4-amidinobenzyl) = N=C(N)c1ccc(CN*)cc1

Key:
Homo sapiens = species: Homo sapiens; assay: Selectivity ratio of Ki for recombinant human furin to Ki for recombinant human PACE4
In short: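 Ratio of Ki values. Furin Ki measured at 0.54 nM enzyme in Hepes pH 7.5; PACE4 Ki measured at 20.18 nM enzyme in Bis-Tris pH 6.5. Both used 100 µM pGlu-RTKR-AMC with fluorescence at ex 370 / em 460 nm, and Ki came from Cheng-Prusoff (Morrison's equation for one PACE4 value).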

DU-145 [1] = assay: Antiproliferative activity against human DU145 cells after 72 hrs by MTT assay; format: functional, cell-based; conditions: for pIC50: Homo sapiens, DU-145, 72 h, read-out: IC50; for IC50: du-145
In short: (§1)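 MTT proliferation read-out. DU145 cultured in RPMI-1640 with 5% FBS; LNCaP cultured in RPMI-1640 with 10% FBS. IC50 calculated from dose-response curves.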

LNCaP [2] = assay: Antiproliferative activity against human LNCAP cells after 72 hrs by MTT assay; format: functional, cell-based; conditions: for pIC50: Homo sapiens, LNCaP, 72 h, read-out: IC50; for IC50: lncap; in short: as §1
Furin = Furin (Homo sapiens, UniProt P09958); assay: Inhibition of recombinant human furin using pGlu-Arg-Thr-Lys-Arg-AMC peptide as substrate by spectrofluorometry
Chain of Furin (P09958 whole entry): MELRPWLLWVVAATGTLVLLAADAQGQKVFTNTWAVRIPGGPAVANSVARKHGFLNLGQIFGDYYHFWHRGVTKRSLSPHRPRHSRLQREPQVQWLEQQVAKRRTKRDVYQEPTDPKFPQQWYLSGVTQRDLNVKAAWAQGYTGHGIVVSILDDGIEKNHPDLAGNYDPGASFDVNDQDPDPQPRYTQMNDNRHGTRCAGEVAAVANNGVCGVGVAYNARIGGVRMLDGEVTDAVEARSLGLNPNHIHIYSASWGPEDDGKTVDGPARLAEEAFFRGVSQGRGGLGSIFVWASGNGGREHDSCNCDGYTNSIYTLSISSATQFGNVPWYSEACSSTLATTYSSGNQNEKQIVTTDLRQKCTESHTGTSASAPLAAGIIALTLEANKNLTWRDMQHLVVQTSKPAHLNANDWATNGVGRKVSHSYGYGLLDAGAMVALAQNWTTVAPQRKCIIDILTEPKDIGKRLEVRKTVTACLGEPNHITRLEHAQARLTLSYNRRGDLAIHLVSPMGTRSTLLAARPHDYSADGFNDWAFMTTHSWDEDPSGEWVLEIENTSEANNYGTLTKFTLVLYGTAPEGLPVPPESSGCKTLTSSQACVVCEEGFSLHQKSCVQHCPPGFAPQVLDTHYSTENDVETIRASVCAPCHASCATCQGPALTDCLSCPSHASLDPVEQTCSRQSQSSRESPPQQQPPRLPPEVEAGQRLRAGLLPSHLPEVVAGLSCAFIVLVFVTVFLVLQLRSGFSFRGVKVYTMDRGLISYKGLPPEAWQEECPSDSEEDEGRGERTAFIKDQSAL
In short: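 Recombinant human furin at 0.54 nM (Km 5.040 µM) in 100 mM Hepes pH 7.5, 1 mM CaCl2, 1 mM β-mercaptoethanol and 1.8 mg/mL BSA. Substrate pGlu-RTKR-AMC at 100 µM per well. Fluorescence read at ex 370 / em 460 nm. Ki derived by Cheng-Prusoff.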

[3] = target: T1, Proprotein convertase subtilisin/kexin type 6 (Homo sapiens, UniProt P29122); assay: Inhibition of recombinant human PACE4 using pGlu-Arg-Thr-Lys-Arg-AMC peptide as substrate by spectrofluorometry
T1 sequence (P29122 whole entry): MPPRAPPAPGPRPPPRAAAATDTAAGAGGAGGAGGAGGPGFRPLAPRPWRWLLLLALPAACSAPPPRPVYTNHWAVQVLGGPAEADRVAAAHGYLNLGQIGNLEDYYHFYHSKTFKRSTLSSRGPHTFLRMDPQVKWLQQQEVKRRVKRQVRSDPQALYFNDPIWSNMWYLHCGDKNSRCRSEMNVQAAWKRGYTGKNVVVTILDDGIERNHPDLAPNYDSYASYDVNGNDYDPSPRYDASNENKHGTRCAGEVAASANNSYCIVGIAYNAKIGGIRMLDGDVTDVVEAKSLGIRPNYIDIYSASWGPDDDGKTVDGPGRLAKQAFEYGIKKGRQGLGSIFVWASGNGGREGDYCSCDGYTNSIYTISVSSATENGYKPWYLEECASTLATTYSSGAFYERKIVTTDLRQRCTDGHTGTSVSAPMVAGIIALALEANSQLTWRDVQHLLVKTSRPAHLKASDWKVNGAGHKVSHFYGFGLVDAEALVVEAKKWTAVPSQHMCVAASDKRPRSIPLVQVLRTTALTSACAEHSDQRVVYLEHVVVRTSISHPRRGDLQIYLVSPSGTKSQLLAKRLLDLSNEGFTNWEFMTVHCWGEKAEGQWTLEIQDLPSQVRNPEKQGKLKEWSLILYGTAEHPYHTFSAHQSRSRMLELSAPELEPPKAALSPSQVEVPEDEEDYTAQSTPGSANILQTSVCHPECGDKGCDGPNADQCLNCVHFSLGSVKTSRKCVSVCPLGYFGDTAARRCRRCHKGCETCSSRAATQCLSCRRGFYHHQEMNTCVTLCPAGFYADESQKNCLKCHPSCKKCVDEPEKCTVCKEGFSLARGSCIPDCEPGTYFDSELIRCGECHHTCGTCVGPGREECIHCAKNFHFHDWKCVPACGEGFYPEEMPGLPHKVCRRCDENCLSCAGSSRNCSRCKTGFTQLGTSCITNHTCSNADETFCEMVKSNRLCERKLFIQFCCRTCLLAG

DU-145 [4] = assay: Antiproliferative activity against human DU145 cells at <150 uM after 72 hrs by MTT assay; format: functional, cell-based
In short: (§2)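 Doses tested up to 150 µM. MTT read-out on DU145 (RPMI-1640, 5% FBS) or LNCaP (RPMI-1640, 10% FBS).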

LNCaP [5] = assay: Antiproliferative activity against human LNCAP cells at <150 uM after 72 hrs by MTT assay; format: functional, cell-based; in short: as §2
[6] = Drug uptake in human DU145 cells at 1 uM after 48 hrs using FITC-labeled compounds by propidium iodide/ trypan blue-dual staining based flow cytometry; format: ADME, cell-based; conditions: du-145, 1 h, in the assay text read “1 hr” for “48 hrs”
In short: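 DU145 cells plated at 200000 per 100 mm dish and grown 48 h at 37 °C. FITC-labelled analogue added at 1 µM for 1 h at 37 °C. Cells harvested with 0.05% trypsin and washed in PBS. PI added at 10 µg/mL final just before acquisition. A parallel set was quenched with 0.04% trypan blue. Flow cytometry on ≥10000 events with 488/638 nm lasers.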

[7] = Half life in human plasma; format: ADME, cell-free

| Ratio Ki (Homo sapiens) | pIC50 (DU-145 [1]) | pIC50 (LNCaP [2]) | pKi (Furin) | pKi [3] | Compound | other results |
| --- | --- | --- | --- | --- | --- | --- |
| 2 | 3.96 | 3.90 | 7.22 | 7.49 | CC(=O)N[C@H](CC(C)C)C(=O)N[C@@H](CC(C)C)C(=O)N[C@@H](CC(C)C)C(=O)N[C@@H](CC(C)C)C(=O)N[C@@H](CCCNC(=N)N)C(=O)N[C@H](C(=O)N[C@@H](CCCCN)C(=O)NCC#CCNC(=N)N)C(C)C | – |
| 3 | 4.40 | 3.68 | 7.42 | 7.89 | CC(=O)N[C@H](CC(C)C)C(=O)N[C@@H](CC(C)C)C(=O)N[C@@H](CC(C)C)C(=O)N[C@@H](CC(C)C)C(=O)N[C@@H](CCCNC(=N)N)C(=O)N[C@H](C(=O)N[C@@H](CCCCN)C(=O)NC/C=C/CNC(=N)N)C(C)C | – |
| 5 | 4.30 | 3.95 | 6.62 | 7.28 | CC(=O)N[C@H](CC(C)C)C(=O)N[C@@H](CC(C)C)C(=O)N[C@@H](CC(C)C)C(=O)N[C@@H](CC(C)C)C(=O)N[C@@H](CCCNC(=N)N)C(=O)N[C@H](C(=O)N[C@@H](CCCCN)C(=O)NCc1ccc(C(=N)N)c(O)c1)C(C)C | – |
| – | 4.60 | 4.35 | – | – | Ac-LLLLRVKR-NH2 | half-life [7]: 1.7 h |
| 8 | 3.89 | 3.85 | 7.67 | 8.59 | CC(=O)N[C@H](CC(C)C)C(=O)N[C@@H](CC(C)C)C(=O)N[C@@H](CC(C)C)C(=O)N[C@@H](CC(C)C)C(=O)N[C@@H](CCCNC(=N)N)C(=O)N[C@H](C(=O)N[C@@H](CCCCN)C(=O)NCc1ccc(C(=N)N)nc1)C(C)C | – |
| 1 | – | – | 6.21 | 6.30 | CC(=O)N[C@H](CC(C)C)C(=O)N[C@@H](CC(C)C)C(=O)N[C@@H](CC(C)C)C(=O)N[C@@H](CC(C)C)C(=O)N[C@@H](CCCNC(=N)N)C(=O)N[C@H](C(=O)N[C@@H](CCCCN)C(=O)NCc1ccc2c(N)noc2c1)C(C)C | IC50 (DU-145 [1]): Nd(Insoluble); IC50 (LNCaP [2]): Nd(Insoluble) |
| 2 | 4.16 | 3.64 | 6.22 | 6.62 | CC(=O)N[C@H](CC(C)C)C(=O)N[C@@H](CC(C)C)C(=O)N[C@@H](CC(C)C)C(=O)N[C@@H](CC(C)C)C(=O)N[C@@H](CCCNC(=N)N)C(=O)N[C@H](C(=O)N[C@@H](CCCCN)C(=O)NCc1c(F)c(F)c(C(=N)N)c(F)c1F)C(C)C | – |
| 2 | – | – | – | – | CC(=O)N[C@H](CC(C)C)C(=O)N[C@@H](CC(C)C)C(=O)N[C@@H](CC(C)C)C(=O)N[C@@H](CC(C)C)C(=O)N[C@@H](CCCNC(=N)N)C(=O)N[C@H](C(=O)N[C@@H](CCCCN)C(=O)NCc1ccc(C(=N)N)cc1)C(C)C (Ac-[dL]LLLRVK-{NH(4-amidinobenzyl)}) | – |
| 4 | 4.21 | 4.24 | 7.22 | 7.85 | CC(=O)N[C@H](CC(C)C)C(=O)N[C@@H](CC(C)C)C(=O)N[C@@H](CC(C)C)C(=O)N[C@@H](CC(C)C)C(=O)N[C@@H](CCCNC(=N)N)C(=O)N[C@H](C(=O)N[C@@H](CCCCN)C(=O)NCc1ccc(C(=N)N)c(N)c1)C(C)C | – |

Continued, compound first:

| Compound | Ratio Ki (Homo sapiens) | pIC50 (DU-145 [1]) | pIC50 (LNCaP [2]) | pKi (Furin) | pKi [3] | other results |
| --- | --- | --- | --- | --- | --- | --- |
| CC(=O)N[C@H](CC(C)C)C(=O)N[C@@H](CC(C)C)C(=O)N[C@@H](CC(C)C)C(=O)N[C@@H](CC(C)C)C(=O)N[C@@H](CCCNC(=N)N)C(=O)N[C@H](C(=O)N[C@@H](CCCCN)C(=O)N[C@@H](CCCNC(=N)N)C(N)=O)C(C)C | 32 | – | – | – | – | – |
| CC(=O)N[C@H](CC(C)C)C(=O)N[C@@H](CC(C)C)C(=O)N[C@@H](CC(C)C)C(=O)N[C@@H](CC(C)C)C(=O)N[C@@H](CCCNC(=N)N)C(=O)N[C@H](C(=O)N[C@@H](CCCCN)C(=O)NCc1ccc2c(N)n[nH]c2c1)C(C)C | 1 | – | – | 6.08 | 6.15 | IC50 (DU-145 [1]): Nd(Insoluble); IC50 (LNCaP [2]): Nd(Insoluble) |
| CC(=O)N[C@H](CC(C)C)C(=O)N[C@@H](CC(C)C)C(=O)N[C@@H](CC(C)C)C(=O)N[C@@H](CC(C)C)C(=O)N[C@@H](CCCNC(=N)N)C(=O)N[C@H](C(=O)N[C@@H](CCCCN)C(=O)N[C@H](CO)CCCNC(=N)N)C(C)C | – | – | – | 6.60 | 6.72 | Activity (DU-145 [4]): inactive; Activity (LNCaP [5]): inactive |
| CC(C)C[C@H](NC(=O)[C@H](CC(C)C)NC(=O)[C@H](CC(C)C)NC(=O)[C@@H](CC(C)C)NC(=O)CCN)C(=O)N[C@@H](CCCNC(=N)N)C(=O)N[C@H](C(=O)N[C@@H](CCCCN)C(=O)NCc1ccc(C(=N)N)cc1)C(C)C | – | – | – | – | – | Drug uptake [6]: Active |
| CC(=O)N[C@H](CC(C)C)C(=O)N[C@@H](CC(C)C)C(=O)N[C@@H](CC(C)C)C(=O)N[C@@H](CC(C)C)C(=O)N[C@@H](CCCNC(=N)N)C(=O)N[C@H](C(=O)N[C@@H](CCCCN)C(=O)NCCc1ccc(C(=N)N)cc1)C(C)C | 2 | 4.10 | 4.10 | 7.39 | 7.77 | – |
| CC(C)C[C@H](NC(=O)[C@H](CC(C)C)NC(=O)[C@H](CC(C)C)NC(=O)[C@@H](CC(C)C)NC(=O)CCN)C(=O)N[C@@H](CCCNC(=N)N)C(=O)N[C@H](C(=O)N[C@@H](CCCCN)C(=O)NCc1ccc(C(=N)N)nc1)C(C)C | – | – | – | – | – | Drug uptake [6]: Active |
